Compound activity (PubChem BioAssay)
MrgX1 agonist = agonists of human MrgX1 receptor, primary screen, HEK293 cells, Fluo-4 calcium flux; 310,000 compounds, 0.44% hits; B-score at 10 µM; Fluo-4 calcium fluorescence, agonist mode; stronger effect = higher value; AID 588627, 2011;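 active means calcium response B-score plate-corrected fluorescence ratio at least 3 library SD, with starting fluorescence B-score inside 5 SD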
Target sequence (Q96LB2 whole entry, looked up): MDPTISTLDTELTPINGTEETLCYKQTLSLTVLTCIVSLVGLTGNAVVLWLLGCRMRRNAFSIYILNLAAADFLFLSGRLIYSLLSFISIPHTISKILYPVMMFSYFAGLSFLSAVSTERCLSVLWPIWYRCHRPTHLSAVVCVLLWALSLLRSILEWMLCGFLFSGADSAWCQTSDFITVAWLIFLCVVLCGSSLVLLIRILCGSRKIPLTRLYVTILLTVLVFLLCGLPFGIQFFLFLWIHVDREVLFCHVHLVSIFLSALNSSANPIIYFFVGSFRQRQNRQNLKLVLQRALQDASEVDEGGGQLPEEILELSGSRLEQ
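times = overnight plating, then 30 min 37 °C plus 30 min room-temperature dye loading | assay system = stable human MrgX1 HEK293 cell line | input = fifteen thousand cells per well | signal = kinetic calcium dye fluorescence, Fluo-4 NW | dosing = compound delivered in addition one of three | read-out = B-scored fluorescence response ratio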
RGS4 block = RGS4 inhibitors, primary screen, cell-based, HEK293 M3R inducible RGS4, calcium flux; Regulator of G-protein signaling 4 (Homo sapiens), P49798; Fluo-4 calcium flux; stronger effect = higher value; triggered by carbachol at its EC20; B-score at 10 µM; 310,000 compounds, 0.45% hits; AID 463165, 2010;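 active means B-score, a plate-corrected calcium signal, over three deviations above library mean, with baseline fluorescence within five deviations of library mean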;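 further: RGS4 expression induced by doxycycline in cells with stable M3 receptor; B-score is computed from the integrated fluorescence ratio over baseline after carbachol; higher B-score means a larger calcium signal and so more RGS4 inhibition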
Target sequence (P49798 whole entry, looked up): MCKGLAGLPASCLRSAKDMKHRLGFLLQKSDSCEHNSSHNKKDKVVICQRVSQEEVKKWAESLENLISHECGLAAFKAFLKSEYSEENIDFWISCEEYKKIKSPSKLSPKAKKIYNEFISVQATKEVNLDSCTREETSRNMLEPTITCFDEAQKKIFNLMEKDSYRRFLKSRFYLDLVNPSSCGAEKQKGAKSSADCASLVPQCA
MrgX1 allo act = positive allosteric modulators of MrgX1, primary screen, HEK293 cells, Fluo-4 calcium flux; Mas-related G-protein coupled receptor member X1 (Homo sapiens), Q96LB2; FDSS; stronger effect = higher value; B-score at 10 µM; 310,000 compounds, 0.63% hits; AID 588675, 2011;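 active means plate-corrected calcium response at least 3 library SD above typical, normal starting fluorescence, not activating the receptor alone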;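 further: compound read alongside a low EC10 to EC30 dose of BAM8-22 agonist; peak minus trough fluorescence over baseline measured at the second addition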
RGS4 pot = RGS4 potentiators or activators, primary screen, cell-based, HEK293 M3R inducible RGS4, calcium flux; 310,000 compounds, 0.92% hits; B-score at 10 µM; carbachol calcium flux Fluo4; stronger effect = lower value;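 active means B-score of the integrated calcium signal more than 4 SD below the library mean, with starting fluorescence not abnormally high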;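 further: negative B-score means reduced calcium response which marks RGS4 activation or potentiation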
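Assay system: HEK293 FlpIn-TREx cells, stable M3R, doxycycline-inducible RGS4 / Probe or stimulus: carbachol, ECmax concentration / Times: overnight RGS4 induction, 30 min dye load 37 °C, 20 min compound RT / Signal: kinetic calcium fluorescence imaging with Fluo4-AM dye, 2 µM / Measure: Agonist-evoked peak-minus-minimum fluorescence over baseline, integrated ratio, B score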
MrgX1 antag = antagonists of human MrgX1 receptor, primary screen, HEK293 cells, Fluo-4 calcium flux; BAM8-22 antagonism; stronger effect = lower value; 310,000 compounds, 1.3% hits; B-score at 10 µM;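 active means calcium-response B-score plate-corrected more than 3 library SD below zero, starting fluorescence within 5 deviations, no agonist response on first addition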;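 further: peak minus trough fluorescence over baseline after final BAM8-22 challenge near maximal dose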
Large screens that a line does not name were inactive. The list is not random: actives were taken first. Their share in the collection is about 3.5%.

CCc1nc(SCc2ccccc2C#N)n[nH]1	none
O=C(O)c1cc2c([nH]c1=O)CCCC2	none
Cc1nn(CC(=O)N2CCN(Cc3ccccc3)CC2)c(=O)c2ccccc12	MrgX1 allo act 6.86
O=C(Nc1ccc(S(=O)(=O)N2CCCCC2)cc1)c1ccc(CN2CCOCC2)cc1	MrgX1 antag -7.7
CN1CCc2cc3c(c4c2[C@H]1[C@H](O)c1ccccc1-4)OCO3	RGS4 pot -7.4
O=C(NC1CCCCC1)C(c1ccc(F)cc1)N(CCc1ccccc1)C(=O)CN1C(=O)c2ccccc2S1(=O)=O (centres undefined)	MrgX1 antag -8.91
CCOc1ccc(C(=S)N2CCN(C)CC2)cc1	none
CN(C(=O)COC(=O)c1ccccc1Nc1ccccc1)c1c(N)n(Cc2ccccc2)c(=O)[nH]c1=O	MrgX1 antag -7
CC1CC(C)CN(C(=O)c2ccc3c(c2NCCO)C(=O)c2ccccc2C3=O)C1 (centres undefined)	MrgX1 allo act 14
Cc1cc(NC(=O)c2noc3c2CCc2ccccc2-3)no1	MrgX1 antag -7.4
O=C1NN(c2ccccc2)C(=O)/C1=C/c1coc2ccccc2c1=O	none
COc1ccc(Nc2nc(N3CCCC3)nc(N3CCOCC3)n2)cc1	none
COc1ccccc1NC(=O)c1[nH]c(C)c(C(C)=O)c1C	none (no result: RGS4 block, RGS4 pot)
Cc1ccccc1OCc1nc2ccccc2c(=O)n1/N=C/c1c[nH]c2ccccc12	none
CCCC(C)NC(=O)c1ccc(F)cc1 (centres undefined)	none
CCCCn1c(C(C)NC(=O)CC)nc2ccccc21 (centres undefined)	none
N=C1/C(=C/c2ccc(OCc3ccccc3)cc2)C(=O)N=C2SC(CC(=O)N3CCOCC3)=NN12	MrgX1 allo act 9.74
O=C(COc1ccc([N+](=O)[O-])cc1)N(C1CCCCC1)C1CCS(=O)(=O)C1 (centres undefined)	none
CCC(C)[C@H](NC(=O)N1CC(=O)Nc2ccccc21)C(=O)N1CCC(C(=O)O)CC1 (some centres undefined)	none
Cc1nc(NC(=O)CSc2nnc(-c3ccccc3)c(-c3ccccc3)n2)c(Cl)cc1Cl	RGS4 pot -7.2
COc1ccc(C(=O)COC(=O)COc2cc(C)cc(C)c2)cc1	none
COC(=O)CC1C(=O)NCCN1C(=O)Nc1ccc(Cl)cc1 (centres undefined)	none
CN(NC(=O)c1ccc(Cl)cc1Cl)C1=NS(=O)(=O)c2ccccc21	MrgX1 antag -6.3
CCN(CC)CCSc1nc2ccccc2n1Cc1ccccc1	RGS4 pot -9.11
COCCN1CC(C(=O)NCCc2nc(C)c(C)s2)CCC1=O (centres undefined)	none
CC(=O)N1CCc2c(sc3c2c(=O)n(Cc2ccccc2)c(=O)n3CC(=O)NCC2CCCO2)C1 (centres undefined)	none
Cc1oc(-c2ccccc2Cl)nc1CN1CCCCC1c1cccnc1 (centres undefined)	MrgX1 agonist 41
O=c1c(-c2nc3ccccc3o2)c2oc3ccccc3n2c2ccccc12	RGS4 pot -9.6 (no result: MrgX1 agonist, MrgX1 allo act, MrgX1 antag)
CCCCNc1c(-c2cccc(-c3cc(C(C)=O)cs3)c2)nc2ccc(C)cn12	RGS4 pot -7.1
O=C(Cn1nnc2ccccc21)OCC(=O)c1ccccc1	MrgX1 antag -6.1
O=C(/C=C/c1cccc(F)c1)Nc1nccs1	MrgX1 antag -6.3
Cn1c(Cc2ccc(Cl)cc2)nnc1SCC(=O)NC1CC1	none
CCOC(=O)Oc1ccc2oc(C)c(C(=O)OCCOC)c2c1	none
COc1cc(/C=N/NC(=O)C(=O)N2CCCC2)ccc1O	MrgX1 antag -6.7
O=C(NCCc1ccccc1)C1CCC(CNS(=O)(=O)c2cccc3cccnc23)CC1 (centres undefined)	none
Nc1c(C(=O)O)ccc2c1C(=O)c1ccccc1C2=O	none
CCN1C(=O)/C(=C\N2CCCCCC2)SC1=S	RGS4 pot -8.3
CCC(O)CNc1nc(SC)nc2sc3c(c12)CCN(C)C3 (centres undefined)	RGS4 pot -7.15
Cc1ccc(S(=O)(=O)Nc2c(O)ccc3ccccc23)cc1	MrgX1 agonist 47
C/C(=N/NC(=O)c1ccc(C(C)(C)C)cc1)c1ccccn1	RGS4 block 8.54
O=S(=O)(c1ccc(Cl)cc1)N1CCN(Cc2c[nH]c3ccccc23)CC1	RGS4 pot -7.5
O=C(O)COc1ccccc1/C=N/NC(=O)CNC(=O)c1ccco1	none
COc1ccccc1NC(=O)CSc1nc(=O)n(CCN2CCOCC2)c2c1CCC2	none
Nn1c(SCc2ccccc2)nnc1-c1ccco1	MrgX1 antag -5.7
CCS(=O)(=O)N1N=C(c2cccc(NS(C)(=O)=O)c2)CC1c1ccccc1 (centres undefined)	MrgX1 antag -5.49
COc1ccc(Cc2noc(CN(C)CC(O)c3ccccc3)n2)cc1OC (centres undefined)	MrgX1 antag -5.2
Cc1onc(-c2c(Cl)cccc2Cl)c1C(=O)NN1CCCCCC1	RGS4 pot -8.44
COc1ccc(N=Cc2[nH]c3ccccc3c2O)cc1	none
CCC1CCCCN1S(=O)(=O)c1ccc(C(=O)Nc2nnc(-c3cccs3)o2)cc1 (centres undefined)	MrgX1 agonist 65.2 (no result: RGS4 block, RGS4 pot)
Nc1c(C(=O)N/N=C/c2cccnc2)oc2nc(-c3ccccc3)cc(-c3ccco3)c12	RGS4 pot -8.94, MrgX1 antag -6.24
C=CCn1c(SCc2ccc(C#N)cc2)nnc1-c1cccc(Cl)c1	none
CCC1=NN(C(=O)c2ccc(Cl)cc2)C(O)(c2ccccc2)C1 (centres undefined)	MrgX1 agonist 40.2
CN(c1ccccc1)c1ccc(/C=C(\CCC(=O)O)c2nc3ccccc3s2)cc1[N+](=O)[O-]	MrgX1 antag -7.4
CCNC(=O)NCCNC(=O)c1cc(OCC(F)(F)F)ccc1OCC(F)(F)F	MrgX1 antag -5.5
CC(C(=O)c1ccc(-c2ccccc2)cc1)[n+]1ccccc1 (centres undefined)	none
O=S(=O)(Nc1ccc(F)cc1)c1ccc(NS(=O)(=O)c2cccs2)cc1	none
CC(=O)Oc1c(C)cc(Cl)cc1C(=O)Nc1ccc([N+](=O)[O-])cc1Cl	MrgX1 antag -4.97
COc1ccc(CCc2cc(OC)cc(=O)o2)cc1	none
CCN(CC)C(=O)C(=O)c1cn(CCOc2ccccc2)c2ccccc12	RGS4 pot -7.1
C=CCn1cccc(C(=O)Nc2ccc(OCC)cc2)c1=O	none
O=C(CN1C(=O)NC2(CCCC2)C1=O)NNC(=O)c1ccccc1	none
COc1cc(/C=C2\C(=N)N3N=C(S(C)(=O)=O)SC3=NC2=O)ccc1OCCOc1ccccc1C	none
